Assay [1] deals with CXCR4. The note with it: cited from earlier work.
Assay [2] deals with GPR15. As to the kind of experiment: GPR15 cell surface down-modulation in GHOST-GPR15 and CEM-M7 cells. The assay is classed as cell-based, human.
In assay [3] the test system is CXCR4. As to the kind of experiment: CXCR4 surface expression on PBMCs. In kind it is cell-based, human. The note with it: 10 µM, 1 h at 37°C; FACS; n = 3 donors.
The test system of assay [4] is GPR15. As to the kind of experiment: GPR15 surface expression on PBMCs. The assay is classed as cell-based, human. The note with it: 10 µM, 1 h at 37°C; FACS; n = 3 donors.
In assay [5] the test system is CXCR4-mediated HIV-1 infection. As to the kind of experiment: CXCR4-tropic HIV-1 NL4-3 infection of GHOST-CXCR4 cells. The note with it: GHOST-CXCR4, HIV-1 NL4-3; three experiments. The assay is classed as cell-based, HIV-1 in human osteosarcoma (GHOST) cells.
Assay [6] deals with GPR15-mediated SIVmac239 infection. As to the kind of experiment: Inhibition of GPR15-mediated SIVmac239 infection of GHOST-GPR15 cells. In kind it is cell-based, SIVmac239 in human osteosarcoma (GHOST) cells. The gist of the method:
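GHOST-GPR15 cells were seeded, cultured overnight and treated with test peptide for 2 h at 37 °C. They were then infected with SIVmac239 carrying Firefly luciferase in place of nef. Three days post-infection, cells were lysed and luciferase activity (RLU) was measured. Runs were at least in triplicate (mean ± SEM), and IC₅₀ was derived from increasing peptide concentrations.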

The subject of assay [7] is GPR15. As to the kind of experiment: Calcium release in GPR15-expressing CHO cells. The assay is classed as cell-based. The note with it: CHO cells with human GPR15 and Gα16; aequorin; quadruplicate.
For assay [8], the system named is CCR5. The note with it: cited from earlier work.

Take “CXCL-12/SDF-1: chemokine ligand of CXCR4”: the “inhibition of CXCR4-mediated HIV-1 infection by chemokine ligand” value in assay [1] is “inhibit CCR5- or CXCR4-mediated HIV-1 infection, respectively”.
With “GPR15L: agonistic chemokine ligand of GPR15 (KRRPAKAWSGRRTRLCCHRVPSPNSTNLKGHHVRLCKPCKLEPEPRLWVVPGALPQV; UniProt Q6UWK7 25-81, looked up)”, the “GPR15 cell surface expression” value in assay [2] (GHOST-GPR15 and CEM-M7 cells, 30 min at 37°C or 4°C, flow cytometry) is “induced down-regulation of GPR15 from the surface of GHOST-GPR15 and CEM-M7 cells”. The “GPR15 receptor internalization on ice” value in assay [2] (cells kept on ice (4°C)) is given as “strongly reduced”. Moreover, the “CXCR4 surface expression on PBMCs” value in assay [3] was “induced significant down-modulation of CXCR4”. In addition, in assay [4], the “reduction of GPR15 cell surface expression on PBMCs” value is given as about 40%. Also, in assay [5], the “inhibition of CXCR4-mediated HIV-1 infection” value was “neither CysC95-146 nor GPR15L inhibited CXCR4-mediated HIV-1 infection”. The “effect of GPR15L on antiviral activity of CysC95-146” value in assay [6] (GHOST-GPR15 treated with CysC95-146 in presence or absence of GPR15L, SIVmac239 luciferase reporter) is given as “did not enhance the antiviral activity of CysC95-146”. Further, in assay [6] (overall statement (Discussion)), the “inhibitory effect on HIV and SIV entry” value is “little if any inhibitory effect on HIV and SIV entry”. For the same molecule, in assay [7], the “calcium release (GPR15 signaling)” value is given as “GPR15 signaling was confirmed”.
With Maraviroc [reference compound], the “antagonism of chemokine signaling via CCR5” value in assay [8] was “antagonize chemokine signaling via these GPCRs”.
As for `c1cc(CN2CCCNCCNCCCNCC2)ccc1CN1CCCNCCNCCCNCC1` [AMD3100, reference compound], the “inhibition of CXCR4-mediated HIV-1 infection” value in assay [5] was “in contrast to the small molecule inhibitor AMD3100, neither CysC95-146 nor GPR15L inhibited”. Besides, in assay [1], the “antagonism of chemokine signaling via CXCR4” value was “antagonize chemokine signaling via these GPCRs”.

B1: CCL5/RANTES: chemokine ligand of CCR5 (protein, UniProt P13501 24-91, looked up)
C-C motif chemokine 5: SPYSSDTTPCCFAYIARPLPRAHIKEYFYTSGKCSNPAVVFVTRKNRQVCANPEKKWVREYINSLEMS
As to B1, in assay [8], the “inhibition of CCR5-mediated HIV-1 infection by chemokine ligand” value is “inhibit CCR5- or CXCR4-mediated HIV-1 infection, respectively”.

B2: cystatin C: small (13 kDa) basic protein; human Cystatin C protein (purified, from human urine) (protein, UniProt P01034 27-146, looked up)
Cystatin-C: SSPGKPPRLVGGPMDASVEEEGVRRALDFAVGEYNKASNDMYHSRALQVVRARKQIVAGVNYFLDVELGRTTCTKTQPNLDNCPFHDQPHLKRKAFCSFQIYAVPWQGTMTLSKSTCQDA
Regarding B2, in assay [6] (GHOST-GPR15 cells, SIVmac239 F-Luc, peptide preincubation 1 – 2 h 37 °C, 3 dpi), the “inhibition of GPR15-mediated SIVmac239 infection (in words)” value is “little inhibitory effect”.
